This is an account of results in ChEMBL document CHEMBL1126013, “Synthesis and evaluation of some water-soluble prodrugs and derivatives of taxol with antitumor activity” (J Med Chem, 1992).

Where only a bound is given, the exact number is not on record here.

In data set [1] the test system is Mus musculus. In words: Initial average tumor weight was measured in mice induced with human mammary carcinoma at a dose of 8.25 mg/Kg. The class given is functional. A digest of the protocol:
(§1)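 MX-1 human mammary carcinoma xenograft implanted under the renal capsule in mice. Study run at the National Cancer Institute following NIH Publication No. 84-2635. Tumor weights recorded at the start and at the end. Survivors counted after 11 days. %T/C = (Δ tumor weight treated/Δ tumor weight control) × 100 where the tumor grows, and (Δ tumor weight treated/initial control tumor weight) × 100 where it regresses.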

Data set [2] concerns B16. Nature of the data set: Percentage change in cell number of B16 melanoma cells treated with 10e-6 M dose. Format: functional, Mus musculus. A digest of the protocol: (§2)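 B16 melanoma cells exposed to 10⁻⁵ or 10⁻⁶ M compound for 8 h, then rinsed three times with fresh medium. Cells then grown in drug-free medium for 48 h and counted. Result given as percent change relative to the cell number at time zero. Controls are the average of three experiments.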

Data set [3] relates to Mus musculus. Nature of the data set: Number of survivors after 11 days at a dose of 4.13 mg/Kg tested in 5 mice. The class given is functional. In outline: (§3)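 MX-1 human mammary carcinoma xenograft implanted under the renal capsule of mice. The study was run at the National Cancer Institute following the procedures of NIH Publication No. 84-2635. Average tumor weight was recorded at the start and end of treatment, and survivors were counted after 11 days. Dosed groups were compared with an untreated control group.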

Data set [4] concerns Mus musculus. Nature of the data set: Initial average tumor weight was measured in mice induced with human mammary carcinoma at a dose of 16.5 mg/Kg. The class given is functional. A digest of the protocol: as §1
The test system of data set [5] is B16. Nature of the data set: Relative effect on B16 melanoma cell proliferation was determined [IC50 (taxol)/IC50 (derivative)]. Format: functional, Mus musculus.
Data set [6] deals with Mus musculus. Nature of the data set: final average tumor weight was measured in mice induced with human mammary carcinoma at a dose of 33 mg/Kg. The class given is functional. A digest of the protocol:
(§4)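 Subrenal capsule human mammary carcinoma (MX-1) xenograft in mice, run at the National Cancer Institute by NIH Publication No. 84-2635 procedures. Initial and final average tumor weights recorded, with survivors counted after 11 days. %T/C is (Δ tumor weight treated/Δ tumor weight controls)×100 for growing tumors. For regressing tumors it is (Δ tumor weight treated/initial control tumor weight)×100.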

Data set [7] relates to Mus musculus. In words: Tumor growth or regression measured as Percent treated by control at a dose of 16.5 mg/Kg to mice with MX-1 xenograft. The class given is functional. A digest of the protocol: as §1
Data set [8] has as its system Mus musculus. Nature of the data set: Initial average tumor weight was measured in mice induced with human mammary carcinoma at a dose of 33 mg/Kg. Format: functional. A digest of the protocol:
as §1

In data set [9] the test system is Mus musculus. Nature of the data set: Number of survivors after 11 days at a dose of 16.5 mg/Kg tested in 4 mice. The class given is functional. A digest of the protocol:
as §3

In data set [10] the test system is Mus musculus. In words: Antitumor activity of taxoland the derivative against mammary carcinoma xenograft in mice. Format: functional. In outline: as §1
Data set [11] can be described thus: Solubility in water. The conditions noted are these: read-out: S. Format: physicochemical.
In data set [12] the test system is Mus musculus. In words: Number of survivors after 11 days at a dose of 8.25 mg/Kg tested in 4 mice. The class given is functional. In outline: as §3
Data set [13] deals with Mus musculus. In words: Initial average tumor weight was measured in mice induced with human mammary carcinoma at a dose of 4.13 mg/Kg. The class given is functional. In outline: as §1
The species named for another data set is Bos taurus. In words: Relative effect on microtubular assembly (Tubulin polymerized by derivative/tubulin polymerized by taxol). The class given is functional. A digest of the protocol: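 Bovine brain tubulin, purified from microtubule-associated proteins by phosphocellulose chromatography, used at 10 μM. Turbidity followed at 350 nm. Polymer pelleted at 200000g, 37 °C, 4 min, depolymerized on ice, and protein measured by Bradford.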

Data set [14] has as its system Mus musculus. Nature of the data set: Number of survivors after 11 days at a dose of 33 mg/Kg tested in 5 mice. The class given is functional. A digest of the protocol:
as §3

For data set [15], the system named is Mus musculus. Nature of the data set: Final average tumor weight was measured in mice induced with human mammary carcinoma at a dose of 16.5 mg/Kg. The class given is functional. A digest of the protocol:
as §1

Data set [16] deals with Mus musculus. In words: Final average tumor weight was measured in mice induced with human mammary carcinoma at a dose of 4.13 mg/Kg. Format: functional. A digest of the protocol:
as §1

The test system of data set [17] is Mus musculus. In words: Tumor growth or regression measured as Percent treated by control at a dose of 8.25 mg/Kg to mice with MX-1 xenograft. Format: functional. In outline:
as §4

The test system of data set [18] is Mus musculus. Nature of the data set: Tumor growth or regression measured as Percent treated by control at a dose of 33 mg/Kg to mice with MX-1 xenograft; CR refers to complete remission or when the tumor is no longer detectable. Format: functional, organism-based. In outline:
as §1

Data set [19] has as its system B16. Nature of the data set: Concentration required to inhibit the proliferation of B16 melanoma cells was determined. Format: functional, cell-based. The conditions noted are these: Mus musculus.
Data set [20] concerns B16. In words: Percentage change in cell number of B16 melanoma cells treated with 10e-5 M dose. The class given is functional, Mus musculus. In outline:
as §2

Data set [21] relates to Mus musculus. Nature of the data set: Tumor growth or regression measured as Percent treated by control at a dose of 4.13 mg/Kg to mice with MX-1 xenograft. The class given is functional. A digest of the protocol: as §4
In data set [22] the test system is Mus musculus. In words: Final average tumor weight was measured in mice induced with human mammary carcinoma at a dose of 8.25 mg/Kg. Format: functional. A digest of the protocol: as §1

With `CC(=O)O[C@H]1C(=O)[C@]2(C)[C@@H](OC(=O)CN(C)C)C[C@H]3OC[C@@]3(OC(C)=O)[C@H]2[C@H](OC(=O)c2ccccc2)[C@]2(O)C[C@H](OC(=O)[C@H](O)[C@@H](NC(=O)c3ccccc3)c3ccccc3)C(C)=C1C2(C)C.CS(=O)(=O)O`, the “Initial average tumor weight” value with Mus musculus [1] is recorded as 0.81 mg; in the data set with Mus musculus [4], 0.59 mg; in the data set with Mus musculus [8], 0.74 mg; in the data set with Mus musculus [13], 0.74 mg. For the same compound, the “Change in cell number” value in the data set with B16 [2] is 222%; in the data set with B16 [20], -60%. Further, the No. of survivors in the data set with Mus musculus [3] worked out at 4; with Mus musculus [9], 3; with Mus musculus [12], 4; with Mus musculus [14] it was 4. For the same compound, the Relative effect in the data set with B16 [5] was 0.43; in the data set filed under Bos taurus, 0.77. Moreover, the “Final average tumor weight” value in the data set on Mus musculus [6] is on record as 0 mg; in the data set on Mus musculus [15], 0.04 mg; in the data set with Mus musculus [16], 5.66 mg; in the data set on Mus musculus [22] it was 4.19 mg. The T/C is on record as -93% with Mus musculus [7], 23% in the data set with Mus musculus [17], “Complete remission” in the data set on Mus musculus [18] and 34% in the data set on Mus musculus [21]. Moreover, in the data set on Mus musculus [10], the Relative antitumor activity came to 3. Also, the solubility in data set [11] was above 1870 µM. In addition, the midpoint of inhibition in the data set with B16 [19], the IC50, lay at 44 nM.

For orientation: IC50 means the point on the concentration scale where inhibition reaches its midpoint.
